pIC50: −log10 of the molar value. The source made the active and inactive calls. The calls are words filed in the database; no cut-off is given here.
Columns and labels:
[1] = target: MAP kinase-interacting serine/threonine-protein kinase 2 (Homo sapiens) (UniProt Q9HBH9); assay: Inhibition of N-terminal 6His-tagged recombinant human full-length Mnk2 expressed in baculovirus infected Sf21 cells at 3 uM by filter binding assay relative to control
Method in brief: (§1)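 Outsourced single-concentration screen in a commercial panel of 233 protein kinases, run as radiometric filter-binding activity assays. Test agent was tested at 0.3 or 3 µmol/L, as given in each line, from a 10 mmol/L DMSO stock. Activity is expressed as percent inhibition relative to control.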

[2] = test system: NCI-H929; assay: Induction of cell cycle arrest in human NCI-H929 cells assessed as cells accumulation at G1 phase at 1 umol/L incubated for 48 hrs by propidium iodide staining based flow cytometric analysis (reference value: 42%); type: functional; conditions: dose 1 µmol/L, at 1 µM
Method in brief: (§2)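 COLO 205, MCF-7 or NCI-H929 cells seeded in 96-well plates overnight at 37°C, then exposed to DMSO or increasing compound concentrations for 24 or 48 h. Fixed and stained with propidium iodide (Vindelov method), then analysed by flow cytometry for sub-G1, G1, S and G2-M fractions. Experiment repeated twice.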

[3] = target: Serine/threonine-protein kinase Sgk1 (Homo sapiens) (UniProt O00141); assay: Inhibition of human SGK at 3 uM by filter binding assay relative to control
[4] = target: Testis-specific serine/threonine-protein kinase 1 (Homo sapiens) (UniProt Q9BXA7); assay: Inhibition of 6His-tagged recombinant human full length TSSK1 expressed in baculovirus infected Sf21 cells at 0.3 uM by filter binding assay relative to control
Method in brief: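 KinaseProfiler panel of 233 kinases: radiometric filter-binding activity assays with compound at 0.3 or 3 µmol/L. Read-out is percent inhibition.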

[5] = target: Protein kinase C epsilon type (Homo sapiens, UniProt Q02156); assay: Inhibition of PKCepsilon (unknown origin)
[6] = test system: COLO 205; assay: Antitumor activity against human COLO 205 cells xenografted in nu/nu CD-1 mouse assessed as reduction in tumor growth at 30 mg/kg, po for 21 days relative to control; type: functional; conditions: COLO 205, 504 h, time 21 day, read-out: TGI
Method in brief: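 Exponentially growing cells implanted s.c. in the right flank of 8–10-wk-old female athymic nu/nu CD-1 mice. At 150–200 mm3, block-randomized by tumor size into groups of eight. Oral dosing once or twice daily for 21 d; vehicle 20% sulfobutylether-β-cyclodextrin, pH 3.5. Calipers twice weekly; volume = length×width²/2. Growth inhibition = 100×[1 − treated growth/vehicle growth].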

[7] = target: Mitogen-activated protein kinase kinase kinase 9 (Homo sapiens) (UniProt P80192); assay: Inhibition of N-terminal 6His-tagged recombinant human MLK1 (134 to 414 residues) expressed in baculovirus infected Sf21 cells at 0.3 uM by filter binding assay relative to control; method in brief: as §1
[8] = target: Rho-associated protein kinase 1 (Homo sapiens, UniProt Q13464); assay: Inhibition of ROCK1 (unknown origin)
[9] = target: Tyrosine-protein kinase Lyn (Homo sapiens) (UniProt P07948); assay: Inhibition of N-terminal His6-tagged recombinant full-length human Lyn expressed in Sf21 cells at 3 uM by filter binding assay relative to control; method in brief: as §1
[10] = target: Fibroblast growth factor receptor 2 (Homo sapiens) (UniProt P21802); assay: Inhibition of N-terminal, His6-tagged recombinant human FGFR2 (456 to 765 residues) expressed in baculovirus infected Sf21 cells at 0.3 uM by filter binding assay relative to control
[11] = target: Tyrosine-protein kinase JAK2 (Homo sapiens, UniProt O60674); assay: Inhibition of JAK2 (unknown origin)
[12] = Cytotoxicity against HUVEC cells assessed as reduction in cell viability after 72 hrs by CellTiter-Glo assay; type: toxicity, cell-based; conditions: human
Method in brief: (§3)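 Cells seeded in 96-well plates, left overnight at 37°C, then exposed to a range of test concentrations for 72 h. Viability read by CellTiter-Glo luminescence; IC50 from four-parameter curve fit. Lines kept at 37°C, 5% CO2, in recommended growth medium.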

[13] = target: Tyrosine-protein kinase ABL1 (Homo sapiens, UniProt P00519); assay: Inhibition of N-terminal His6-tagged recombinant human Abl (27 to end residues) expressed in baculovirus infected Sf21 cells by filter binding assay
[14] = test system: NCI-H929; assay: Induction of cell cycle arrest in human NCI-H929 cells assessed as effect on sub-2N-DNA content at 0.03 to 10 uM incubated for 24 to 48 hrs by propidium iodide staining based flow cytometric analysis; type: functional; conditions: dose 0.03-10 µM, time lower 24.0 hrs, time upper […]; method in brief: as §2
[15] = target: Focal adhesion kinase 1 (Homo sapiens, UniProt Q05397); assay: Inhibition of N-terminal 6His-tagged recombinant human FAK (411 to 686 residues) expressed in baculovirus infected Sf21 cells by filter binding assay
[16] = target: Serine/threonine-protein kinase PLK3 (Homo sapiens) (UniProt Q9H4B4); assay: Inhibition of N-terminal His6-tagged recombinant human Plk3 (19 to 301 residues) expressed in baculovirus infected Sf21 cells at 0.3 uM by filter binding assay relative to control
[17] = target: Serine/threonine-protein kinase PAK 3 (Homo sapiens, UniProt O75914); assay: Inhibition of C-terminal His6-tagged recombinant human full-length PAK3 expressed in baculovirus infected Sf21 cells by filter binding assay
[18] = target: SRSF protein kinase 1 (Homo sapiens) (UniProt Q96SB4); assay: Inhibition of N-terminal GST-tagged recombinant human SRPK1 expressed in Escherichia coli at 0.3 uM by filter binding assay relative to control; method in brief: as §1
[19] = Inhibition of p70S6K (unknown origin); set-up: species or system Homo sapiens
[20] = test system: COLO 205; assay: Induction of cell cycle arrest in human COLO 205 cells assessed as effect on sub-2N-DNA content at 0.03 to 10 uM incubated for 24 to 48 hrs by propidium iodide staining based flow cytometric analysis; type: functional; conditions: dose 0.03-10 µM, time lower 24.0 hrs, time upper […]; method in brief: as §2
[21] = test system: MX1; assay: Antiproliferative activity against human MX1 cells assessed as reduction in cell viability after 72 hrs by CellTiter-Glo assay; type: functional, cell-based; conditions: MX1, 72 h; method in brief: as §3
[22] = target: Macrophage-stimulating protein receptor (Homo sapiens) (UniProt Q04912); assay: Inhibition of N-terminal GST-tagged recombinant human Ron (983 to end residues) expressed in baculovirus infected Sf21 cells at 0.3 uM by filter binding assay relative to control; method in brief: as §1
[23] = target: Insulin receptor (Mus musculus) (UniProt P15208); conditions: CD-1, dose 30.0 mg/kg, route po, time 2-24 hrs
[24] = Antiproliferative activity against human HuNS1 cells assessed as reduction in cell viability after 72 hrs by CellTiter-Glo assay; type: functional, cell-based; conditions: HuNS1, 72 h; method in brief: as §3
[25] = target: Tyrosine-protein kinase ZAP-70 (Homo sapiens, UniProt P43403); assay: Inhibition of ZAP70 (unknown origin)
[26] = target: Death-associated protein kinase 3 (Homo sapiens) (UniProt O43293); assay: Inhibition of N-terminal GST tagged recombinant human ZIPK (1 to 290 residues) expressed in Escherichia coli at 3 uM by filter binding assay relative to control; method in brief: as §1

Chain of Serine/threonine-protein kinase PAK 3 (O75914 whole entry): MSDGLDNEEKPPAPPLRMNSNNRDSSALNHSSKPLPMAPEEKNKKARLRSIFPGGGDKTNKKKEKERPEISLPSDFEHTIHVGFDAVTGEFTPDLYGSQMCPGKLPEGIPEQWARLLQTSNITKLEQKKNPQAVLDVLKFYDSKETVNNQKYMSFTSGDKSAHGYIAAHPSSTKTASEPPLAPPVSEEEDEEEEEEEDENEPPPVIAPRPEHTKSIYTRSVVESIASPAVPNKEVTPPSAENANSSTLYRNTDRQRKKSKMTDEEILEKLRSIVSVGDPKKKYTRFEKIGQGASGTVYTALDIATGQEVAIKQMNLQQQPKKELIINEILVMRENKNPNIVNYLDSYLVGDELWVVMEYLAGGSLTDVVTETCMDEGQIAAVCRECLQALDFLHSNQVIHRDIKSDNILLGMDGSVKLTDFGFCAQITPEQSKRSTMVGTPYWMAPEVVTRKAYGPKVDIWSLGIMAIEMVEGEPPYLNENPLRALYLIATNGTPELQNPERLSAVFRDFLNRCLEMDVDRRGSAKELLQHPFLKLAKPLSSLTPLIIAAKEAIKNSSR
Chain of MAP kinase-interacting serine/threonine-protein kinase 2 (Homo sapiens) (Q9HBH9 whole entry, looked up): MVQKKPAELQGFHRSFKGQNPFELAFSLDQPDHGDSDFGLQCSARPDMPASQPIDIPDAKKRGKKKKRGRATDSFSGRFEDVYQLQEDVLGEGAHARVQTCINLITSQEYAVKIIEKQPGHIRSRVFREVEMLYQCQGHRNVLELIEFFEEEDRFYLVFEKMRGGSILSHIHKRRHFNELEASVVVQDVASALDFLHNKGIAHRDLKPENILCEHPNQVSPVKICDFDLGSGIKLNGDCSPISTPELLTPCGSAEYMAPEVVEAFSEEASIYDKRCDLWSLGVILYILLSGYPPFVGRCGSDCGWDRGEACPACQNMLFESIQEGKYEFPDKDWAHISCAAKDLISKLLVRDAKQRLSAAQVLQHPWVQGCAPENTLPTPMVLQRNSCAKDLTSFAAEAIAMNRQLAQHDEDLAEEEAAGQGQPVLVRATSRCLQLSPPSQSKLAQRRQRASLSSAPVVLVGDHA
Chain of Tyrosine-protein kinase Lyn (Homo sapiens) (P07948 2-512 limits assumed): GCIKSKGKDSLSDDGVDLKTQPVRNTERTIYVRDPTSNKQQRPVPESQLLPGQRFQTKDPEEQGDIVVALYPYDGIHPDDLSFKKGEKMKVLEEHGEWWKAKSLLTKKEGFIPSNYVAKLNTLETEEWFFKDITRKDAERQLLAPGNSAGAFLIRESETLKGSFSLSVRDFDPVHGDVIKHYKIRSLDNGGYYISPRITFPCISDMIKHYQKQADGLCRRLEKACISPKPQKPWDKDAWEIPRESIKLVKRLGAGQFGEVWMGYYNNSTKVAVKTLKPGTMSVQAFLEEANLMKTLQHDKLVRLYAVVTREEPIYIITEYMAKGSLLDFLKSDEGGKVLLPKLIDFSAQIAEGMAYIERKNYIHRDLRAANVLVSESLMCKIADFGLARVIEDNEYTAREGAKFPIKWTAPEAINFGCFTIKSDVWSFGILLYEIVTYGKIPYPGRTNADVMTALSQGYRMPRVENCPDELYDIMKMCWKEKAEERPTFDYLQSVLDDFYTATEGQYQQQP
Chain of Tyrosine-protein kinase ZAP-70 (P43403 whole entry, the tested form may be a part): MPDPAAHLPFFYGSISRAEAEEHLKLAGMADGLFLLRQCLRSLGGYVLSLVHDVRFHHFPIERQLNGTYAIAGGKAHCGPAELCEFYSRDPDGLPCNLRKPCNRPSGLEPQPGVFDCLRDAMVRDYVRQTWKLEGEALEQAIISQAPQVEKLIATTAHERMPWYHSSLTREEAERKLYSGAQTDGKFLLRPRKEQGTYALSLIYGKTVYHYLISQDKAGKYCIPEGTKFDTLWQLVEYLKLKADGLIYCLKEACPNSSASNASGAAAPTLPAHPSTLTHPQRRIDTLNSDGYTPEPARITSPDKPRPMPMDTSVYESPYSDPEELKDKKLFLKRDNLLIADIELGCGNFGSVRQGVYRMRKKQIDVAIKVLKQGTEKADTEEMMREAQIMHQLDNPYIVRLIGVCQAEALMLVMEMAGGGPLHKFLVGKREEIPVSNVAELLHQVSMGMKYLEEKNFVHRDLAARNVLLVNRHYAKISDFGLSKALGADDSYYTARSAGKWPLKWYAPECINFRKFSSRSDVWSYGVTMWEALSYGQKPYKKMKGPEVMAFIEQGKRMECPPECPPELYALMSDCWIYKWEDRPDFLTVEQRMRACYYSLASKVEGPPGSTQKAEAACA
Chain of Rho-associated protein kinase 1 (Q13464 whole entry): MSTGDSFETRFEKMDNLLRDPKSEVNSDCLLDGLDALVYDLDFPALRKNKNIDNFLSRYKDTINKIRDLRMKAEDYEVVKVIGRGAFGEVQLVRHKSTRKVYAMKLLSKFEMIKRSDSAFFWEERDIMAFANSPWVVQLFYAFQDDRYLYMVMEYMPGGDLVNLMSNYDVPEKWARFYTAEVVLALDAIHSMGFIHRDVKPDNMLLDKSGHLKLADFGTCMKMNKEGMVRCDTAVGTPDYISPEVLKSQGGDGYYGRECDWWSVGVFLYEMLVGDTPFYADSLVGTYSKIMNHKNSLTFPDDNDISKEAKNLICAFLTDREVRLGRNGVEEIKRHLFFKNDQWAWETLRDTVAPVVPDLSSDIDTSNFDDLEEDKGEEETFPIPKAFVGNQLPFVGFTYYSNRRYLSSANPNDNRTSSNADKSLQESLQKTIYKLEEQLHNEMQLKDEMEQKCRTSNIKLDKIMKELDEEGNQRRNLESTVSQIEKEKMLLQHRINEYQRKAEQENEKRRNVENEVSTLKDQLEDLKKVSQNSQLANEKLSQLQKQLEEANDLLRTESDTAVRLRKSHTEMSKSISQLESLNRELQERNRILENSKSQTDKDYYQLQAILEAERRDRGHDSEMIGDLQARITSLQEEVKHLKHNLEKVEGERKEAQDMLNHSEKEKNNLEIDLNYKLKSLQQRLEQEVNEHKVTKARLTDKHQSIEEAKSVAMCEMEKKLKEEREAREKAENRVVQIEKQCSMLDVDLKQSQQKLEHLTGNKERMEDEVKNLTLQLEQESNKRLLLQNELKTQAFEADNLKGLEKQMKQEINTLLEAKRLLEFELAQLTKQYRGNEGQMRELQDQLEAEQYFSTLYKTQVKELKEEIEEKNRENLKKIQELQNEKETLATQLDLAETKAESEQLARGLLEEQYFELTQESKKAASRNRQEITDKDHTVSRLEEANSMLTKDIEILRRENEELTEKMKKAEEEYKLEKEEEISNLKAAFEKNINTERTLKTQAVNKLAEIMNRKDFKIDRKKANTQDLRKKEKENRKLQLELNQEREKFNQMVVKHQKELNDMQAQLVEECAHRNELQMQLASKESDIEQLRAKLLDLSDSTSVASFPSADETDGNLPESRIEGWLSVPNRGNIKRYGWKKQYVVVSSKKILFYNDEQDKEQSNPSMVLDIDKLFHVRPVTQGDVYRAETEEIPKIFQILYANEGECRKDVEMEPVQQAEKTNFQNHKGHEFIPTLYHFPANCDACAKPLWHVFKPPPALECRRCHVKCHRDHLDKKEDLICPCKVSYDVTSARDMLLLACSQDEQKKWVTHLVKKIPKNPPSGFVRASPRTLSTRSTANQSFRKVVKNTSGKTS
Chain of Insulin receptor (Mus musculus) (P15208 28-748 limits assumed): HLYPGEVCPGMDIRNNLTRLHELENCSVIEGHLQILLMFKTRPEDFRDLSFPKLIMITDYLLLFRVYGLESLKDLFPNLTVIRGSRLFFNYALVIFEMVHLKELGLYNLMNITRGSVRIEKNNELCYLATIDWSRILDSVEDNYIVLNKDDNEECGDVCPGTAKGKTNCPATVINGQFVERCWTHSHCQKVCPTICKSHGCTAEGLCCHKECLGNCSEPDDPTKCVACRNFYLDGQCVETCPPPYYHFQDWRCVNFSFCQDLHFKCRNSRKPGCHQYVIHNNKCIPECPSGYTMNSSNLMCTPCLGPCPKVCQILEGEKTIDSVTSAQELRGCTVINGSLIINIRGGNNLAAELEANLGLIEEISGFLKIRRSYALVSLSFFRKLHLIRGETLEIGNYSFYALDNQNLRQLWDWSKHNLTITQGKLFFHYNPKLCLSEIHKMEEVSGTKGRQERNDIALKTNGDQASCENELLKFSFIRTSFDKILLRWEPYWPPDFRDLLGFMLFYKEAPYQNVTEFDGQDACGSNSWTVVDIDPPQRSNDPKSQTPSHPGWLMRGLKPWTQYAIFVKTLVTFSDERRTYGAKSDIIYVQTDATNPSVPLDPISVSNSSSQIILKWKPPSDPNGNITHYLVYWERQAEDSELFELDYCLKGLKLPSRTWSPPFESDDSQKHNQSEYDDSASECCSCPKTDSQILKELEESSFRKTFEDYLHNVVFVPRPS
Chain of Insulin receptor (Mus musculus) (P15208 753-1372 limits assumed): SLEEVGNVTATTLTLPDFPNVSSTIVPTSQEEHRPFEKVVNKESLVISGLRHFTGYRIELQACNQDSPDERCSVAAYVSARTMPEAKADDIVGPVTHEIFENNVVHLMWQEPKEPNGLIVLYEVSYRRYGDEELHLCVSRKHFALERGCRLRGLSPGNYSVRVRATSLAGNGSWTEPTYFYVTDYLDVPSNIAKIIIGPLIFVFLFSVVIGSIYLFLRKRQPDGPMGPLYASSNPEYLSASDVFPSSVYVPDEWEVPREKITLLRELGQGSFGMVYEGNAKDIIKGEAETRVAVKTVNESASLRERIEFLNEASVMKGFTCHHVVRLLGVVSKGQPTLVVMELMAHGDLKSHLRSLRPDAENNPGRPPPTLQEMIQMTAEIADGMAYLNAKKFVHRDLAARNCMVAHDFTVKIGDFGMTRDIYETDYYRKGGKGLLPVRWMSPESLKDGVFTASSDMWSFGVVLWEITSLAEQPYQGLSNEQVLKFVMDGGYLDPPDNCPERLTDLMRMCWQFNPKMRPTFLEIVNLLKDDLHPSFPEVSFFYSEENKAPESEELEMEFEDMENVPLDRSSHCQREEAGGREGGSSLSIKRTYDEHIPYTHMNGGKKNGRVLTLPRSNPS

CCc1cc(Nc2nccc(-c3c(-c4ccc(OC)c(C(=O)Nc5c(F)cccc5F)c4)nc4ccccn34)n2)c(OC)cc1N1CCC(N2CCN(S(C)(=O)=O)CC2)CC1
inhibition [1]: 24% | Activity [2]: 79% | inhibition [3]: 1% | inhibition [4]: 10% | pIC50 [5]: 5.00 | inhibition in vivo at 30 mg/kg [6]: 75% | inhibition [7]: 1% | pIC50 [8]: < 5.00 | inhibition [9]: 37% | inhibition [10]: 21% | pIC50 [11]: < 4.80 | IC50 at 72 h [12]: > 20 µM | pIC50 [13]: 5.32 | Activity [14]: inactive | pIC50 [15]: 6.44 | inhibition [16]: -10% | pIC50 [17]: 6.99 | inhibition [18]: 1% | pIC50 [19]: < 5.00 | Activity [20]: inactive | pIC50 [21]: 6.72 | inhibition [22]: -8% | inhibition [23]: inactive | pIC50 [24]: < 4.52 | pIC50 [25]: < 4.70 | inhibition [26]: 27%

Source: ChEMBL document CHEMBL5678798 (Clin Cancer Res, 2009)
